Laboratory results as given in ChEMBL document CHEMBL3286372, “Design, synthesis and structure-activity relationship of novel semi-synthetic flavonoids as antiproliferative agents” (2014).

What was measured:
[1] = Growth inhibition of human UACC62 cells after 48 hrs by coulter counting analysis; type: functional; conditions: UACC-62, 48 h
In short: (§1)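 NCI five-dose screen, 0.01-100 µM, from DMSO stocks diluted in buffer saline (final DMSO <1%). Cells grown in RPMI 1640 + 10% FBS, seeded at 6×10^4 cells/ml, in duplicate wells. Exposure 48 h at 37 °C, 5% CO2. Cells diluted 10-fold in saline and counted by Coulter counter. GI50 derived from log concentration–percent growth inhibition curves. Controls carried matching PBS/saline/DMSO.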

U-251 = assay: Growth inhibition of human U251 cells after 48 hrs by coulter counting analysis; type: functional; conditions: U-251, 48 h; in short: as §1
[2] = Growth inhibition of human SF295 cells after 48 hrs by coulter counting analysis; type: functional; conditions: SF-295, 48 h
In short: (§2)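 Five-dose NCI-60 follow-up, 0.01–100 µM, made from DMSO stock in buffered saline (final DMSO <1%), in duplicate wells. Cells in RPMI 1640 with 10% FBS at 6×10^4 cells/ml, 37 °C, 5% CO2, 48 h. Cells diluted tenfold in saline, Coulter-counted and corrected for dilution. GI50, TGI and LC50 taken from log concentration–percent growth curves.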

T47D = assay: Growth inhibition of human T47D cells after 48 hrs by coulter counting analysis; type: functional; in short: as §2
[3] = Growth inhibition of human MOLT4 cells after 48 hrs by coulter counting analysis; type: functional; conditions: MOLT-4, 48 h; in short: as §2
[4] = biological target: Cyclin-dependent kinase 4/cyclin D1 (Homo sapiens) (UniProt P11802+P24385); assay: Inhibition of CDK4/Cyclin D1 (unknown origin) at 20 uM after 30 mins by scintillation counting analysis relative to control; type: protein-complex assay
In short: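 Recombinant kinases, cloned, expressed and purified in-house. Radiometric ³³P-ATP assay with kinase at ~10-50 nM final and 1-5 µg peptide or protein substrate. Compound at 20 µM final, in duplicate. Reaction started by adding ATP, run 30 min at ambient temperature, then spotted on P81 phosphocellulose. Plates washed in 1% phosphoric acid and counted by scintillation. No-substrate blank subtracted. Result is mean % activity change versus DMSO control.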

RPMI-8226 = assay: Growth inhibition of human RPMI8226 cells after 48 hrs by coulter counting analysis; type: functional; conditions: RPMI-8226, 48 h; in short: as §2
MDA-MB-435 = assay: Growth inhibition of human MDA-MB-435 cells after 48 hrs by coulter counting analysis; type: functional; conditions: MDA-MB-435, 48 h
In short: (§3)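 NCI five-dose screen at 0.01-100 µM, diluted from DMSO stocks in buffered saline (final DMSO <1%). Cells at 6×10^4 cells/ml in RPMI 1640 with 10% FBS, in duplicate wells, at 37 °C under 5% CO2 for 48 h. Cells diluted tenfold in saline and Coulter-counted. GI50, TGI and LC50 taken from log concentration-growth inhibition curves.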

[5] = Growth inhibition of human LOXIMVI cells after 48 hrs by coulter counting analysis; type: functional; conditions: LOX IMVI; in short: as §3
786-0 = assay: Growth inhibition of human 786-0 cells after 48 hrs by coulter counting analysis; type: functional; conditions: 786-0, 48 h; in short: as §3
M14 = assay: Growth inhibition of human M14 cells after 48 hrs by coulter counting analysis; type: functional; conditions: M14, 48 h; in short: as §3
SK-OV-3 = assay: Growth inhibition of human SKOV3 cells after 48 hrs by coulter counting analysis; type: functional; conditions: SK-OV-3, 48 h; in short: as §2
HT-29 = assay: Growth inhibition of human HT-29 cells after 48 hrs by coulter counting analysis; type: functional; conditions: HT-29, 48 h; in short: as §3
ACHN = assay: Growth inhibition of human ACHN cells after 48 hrs by coulter counting analysis; type: functional; in short: as §3
[6] = Growth inhibition of human OVCAR4 cells after 48 hrs by coulter counting analysis; type: functional; conditions: OVCAR-4, 48 h; in short: as §2
[7] = Growth inhibition of human HOP92 cells after 48 hrs by coulter counting analysis; type: functional; conditions: HOP-92, 48 h; in short: as §3
MCF7 = assay: Growth inhibition of human MCF7 cells after 48 hrs by coulter counting analysis; type: functional; conditions: MCF7, 48 h; in short: as §3
Malme-3M = assay: Growth inhibition of human MALME-3M cells after 48 hrs by coulter counting analysis; type: functional; in short: as §3
NCI-H226 = assay: Growth inhibition of human NCI-H226 cells after 48 hrs by coulter counting analysis; type: functional; conditions: NCI-H226, 48 h; in short: as §2
KM12 = assay: Growth inhibition of human KM12 cells after 48 hrs by coulter counting analysis; type: functional; conditions: KM12, 48 h; in short: as §3
SK-MEL-28 = assay: Growth inhibition of human SK-MEL-28 cells after 48 hrs by coulter counting analysis; type: functional; conditions: SK-MEL-28, 48 h; in short: as §2
[8] = Growth inhibition of human HCT15 cells after 48 hrs by coulter counting analysis; type: functional; conditions: HCT-15, 48 h; in short: as §3
COLO 205 = assay: Growth inhibition of human COLO205 cells after 48 hrs by coulter counting analysis; type: functional; conditions: COLO 205, 48 h; in short: as §3
SNB-75 = assay: Growth inhibition of human SNB75 cells after 48 hrs by coulter counting analysis; type: functional; conditions: SNB-75, 48 h; in short: as §2
MDA-MB-468 = assay: Growth inhibition of human MDA-MB-468 cells after 48 hrs by coulter counting analysis; type: functional; conditions: MDA-MB-468, 48 h; in short: as §2
[9] = Growth inhibition of human NCI60 cells after 48 hrs by coulter counting analysis; type: functional; conditions: NCI60, 48 h
In short: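 Five-dose screen (0.01-100 µM, DMSO-solubilized, under 1% DMSO final), cells in RPMI 1640 + 10% FBS at 6×10^4 cells/ml, duplicate wells, 37 °C, 5% CO2, 48 h. Cells then diluted tenfold in saline and counted by Coulter counter with dilution correction. Controls held buffer/saline/DMSO at matching dilutions. GI50 derived from log concentration-percent growth inhibition curves.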

[10] = Growth inhibition of human NCI-ADR-RES cells after 48 hrs by coulter counting analysis; type: functional; in short: as §2
[11] = Growth inhibition of human OVCAR5 cells after 48 hrs by coulter counting analysis; type: functional; conditions: OVCAR-5, 48 h; in short: as §2
SF-268 = assay: Growth inhibition of human SF268 cells after 48 hrs by coulter counting analysis; type: functional; conditions: SF-268, 48 h; in short: as §2
[12] = Growth inhibition of human UO31 cells after 48 hrs by coulter counting analysis; type: functional; conditions: UO-31, 48 h; in short: as §1
SK-MEL-2 = assay: Growth inhibition of human SK-MEL-2 cells after 48 hrs by coulter counting analysis; type: functional; conditions: SK-MEL-2, 48 h; in short: as §2
[13] = Growth inhibition of human SF539 cells after 48 hrs by coulter counting analysis; type: functional; conditions: SF-539, 48 h; in short: as §2
[14] = Growth inhibition of human OVCAR3 cells after 48 hrs by coulter counting analysis; type: functional; conditions: OVCAR-3, 48 h; in short: as §2
NCI-H322M = assay: Growth inhibition of human NCI-H322M cells after 48 hrs by coulter counting analysis; type: functional; in short: as §2
IGROV-1 = assay: Growth inhibition of human IGROV1 cells after 48 hrs by coulter counting analysis; type: functional; conditions: IGROV-1, 48 h; in short: as §3
[15] = Growth inhibition of human EKVX cells after 48 hrs by coulter counting analysis; type: functional; in short: as §3
[16] = read-out: LC50 (the source's name)

Structure (SMILES): COc1c2ccoc2c(/C=C/C=O)c2oc(-c3ccccc3)cc(=O)c12
- GI50 [1]: 5.45 µM
- GI50 (U-251): 3.06 µM
- GI50 [2]: 13.6 µM
- GI50 (T47D): 2.14 µM
- GI50 [3]: 2.06 µM
- inhibition [4]: 0%
- GI50 (RPMI-8226): 2.24 µM
- GI50 (MDA-MB-435): 4.83 µM
- GI50 [5]: 1.48 µM
- GI50 (786-0): 26.9 µM
- GI50 (M14): 3.32 µM
- GI50 (SK-OV-3): 6.34 µM
- GI50 (HT-29): 25.1 µM
- GI50 (ACHN): 20.8 µM
- GI50 [6]: 3.2 µM
- GI50 [7]: 11.5 µM
- GI50 (MCF7): 2.72 µM
- GI50 (Malme-3M): 3.47 µM
- GI50 (NCI-H226): 4.14 µM
- GI50 (KM12): 16.5 µM
- GI50 (SK-MEL-28): 2.73 µM
- GI50 [8]: 2.52 µM
- GI50 (COLO 205): 27.7 µM
- GI50 (SNB-75): 8.3 µM
- GI50 (MDA-MB-468): 7.02 µM
- LC50 [9]: 87.1 µM
- TGI [9]: 35.5 µM
- GI50 [10]: 3.01 µM
- GI50 [11]: 22.3 µM
- GI50 (SF-268): 4.23 µM
- GI50 [12]: 3.63 µM
- GI50 (SK-MEL-2): 10.6 µM
- GI50 [13]: 3.59 µM
- GI50 [14]: 5.19 µM
- GI50 (NCI-H322M): 9.69 µM
- GI50 (IGROV-1): 17.5 µM

Structure (SMILES): COc1c2occc2c(OC)c2c(=O)c(CN3CCOCC3)c(/C=C/c3ccc(N(C)C)cc3)oc12
- GI50 [1]: 1.86 µM
- LC50 [1]: 7.61 µM
- GI50 (U-251): 2.49 µM
- GI50 [2]: 1.82 µM
- GI50 (T47D): 2.21 µM
- GI50 [3]: 1.58 µM
- inhibition [4]: 12%
- GI50 (RPMI-8226): 1.49 µM
- GI50 (MDA-MB-435): 2.05 µM
- GI50 (786-0): 1.93 µM
- GI50 (M14): 2.34 µM
- GI50 (SK-OV-3): 2.72 µM
- GI50 (HT-29): 2.2 µM
- CC50 (HT-29; [16]): 6.68 µM
- GI50 (ACHN): 2.16 µM
- GI50 [6]: 2.47 µM
- GI50 [7]: 0.24 µM
- GI50 (MCF7): 1.88 µM
- GI50 (Malme-3M): 2.08 µM
- CC50 (Malme-3M; [16]): 8.65 µM
- GI50 [15]: 2.24 µM
- GI50 (NCI-H226): 2.06 µM
- GI50 (KM12): 1.73 µM
- GI50 (SK-MEL-28): 2.3 µM
- GI50 [8]: 2.25 µM
- GI50 (COLO 205): 1.66 µM
- CC50 (COLO 205; [16]): 5.87 µM
- GI50 (SNB-75): 1.39 µM
- LC50 (SNB-75): 5.75 µM
- GI50 (MDA-MB-468): 1.76 µM
- LC50 [9]: 60.2 µM
- TGI [9]: 5.24 µM
- GI50 [10]: 2.63 µM
- GI50 [11]: 2.59 µM
- GI50 (SF-268): 2.22 µM
- GI50 [12]: 1.43 µM
- GI50 (SK-MEL-2): 1.39 µM
- CC50 (SK-MEL-2; [16]): 5.89 µM
- GI50 [14]: 1.76 µM
- GI50 (NCI-H322M): 1.65 µM
- GI50 (IGROV-1): 1.79 µM

Structure (SMILES): COc1ccccc1/C=C/C(=O)c1c(O)cc2occc2c1OC
- GI50 [1]: 23.7 µM
- GI50 (U-251): 18.9 µM
- GI50 [2]: 16.6 µM
- GI50 (T47D): 55.9 µM
- inhibition [4]: 0%
- GI50 (RPMI-8226): 23.5 µM
- GI50 (MDA-MB-435): 5.69 µM
- GI50 [5]: 30.1 µM
- GI50 (786-0): 35.3 µM
- GI50 (M14): > 100 µM
- GI50 (SK-OV-3): 21.3 µM
- GI50 (HT-29): > 100 µM
- GI50 (ACHN): 30 µM
- GI50 [6]: > 100 µM
- GI50 [7]: 2.98 µM
- GI50 (MCF7): 9.56 µM
- GI50 (Malme-3M): 18.9 µM
- GI50 [15]: 33.7 µM
- GI50 (NCI-H226): 25.1 µM
- GI50 (KM12): > 100 µM
- GI50 (SK-MEL-28): > 100 µM
- GI50 [8]: > 100 µM
- GI50 (COLO 205): > 100 µM
- GI50 (SNB-75): 7.49 µM
- GI50 (MDA-MB-468): 10.3 µM
- LC50 [9]: 100 µM
- TGI [9]: 89.1 µM
- GI50 [10]: 29.6 µM
- GI50 [11]: > 100 µM
- GI50 (SF-268): 22.2 µM
- GI50 [12]: > 100 µM
- GI50 (SK-MEL-2): > 100 µM
- GI50 [13]: 24.3 µM
- GI50 [14]: 47.4 µM
- GI50 (NCI-H322M): > 100 µM
- GI50 (IGROV-1): 26 µM
